PPC-1+TRAIL kill = compounds killing PPC-1 cancer cells with TRAIL present (potentiator screen, no TRAIL-free arm); PPC-1 cells + TRAIL, ATPLite viability luminescence; cell killing (% activity), % at 4 µM or 5 µM; hit rate 0.41% among 220,000;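 active means cell killing above 50% in the first pass at 4 µM, then a duplicate retest at 5 µM averaging 50% or more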
STAT3 act-1 = increases IL-6 driven STAT3 reporter signal; U3A cells, IL-6 STAT3-luciferase reporter, luminescence; 100% = signal with IL-6 EC80 alone; activation (% of control), % at 5.6 µM; hit rate 0.91% among 190,000;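 active means activation above the screen-wide mean of compound activation plus 3 SD, cut at about 130% in these data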
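Material: STAT3-luciferase reporter U3A cells. Controls: IL-6-treated wells, 100% activation. Read-out: % activation versus median of IL-6-stimulated wells. Probe or stimulus: IL-6 stimulus at 33 ng/mL final. Timing: compound 1 h, then IL-6 6 h at 37 °C. Signal: reporter luminescence signal.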
STAT3 inh = inhibitors of IL-6 induced STAT3 signaling; U3A cells, IL-6 STAT3-luciferase reporter, luminescence; host cell line lacks STAT1; inhibition, % at 5.5 µM; hit rate 0.89% among 190,000;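 active means inhibition above the mean inhibition across all screened compounds plus 3 SD, cut at about 44% in these data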
STAT1 blocker = inhibitors of IFN-gamma induced STAT1 signaling | AID 920 | NIH 3T3 STAT1-luciferase reporter, luminescence | hit rate 0.35% among 200,000 | inhibition, % at 5.5 µM;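 active means inhibition above a set limit, the mean inhibition across all tested compounds plus 3 SD, cut at about 34% in these data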
C8 TRAIL sens = sensitizes caspase-8 expressing cells to TRAIL; NB7+C8 cells + TRAIL, ATPlite viability luminescence; inhibition (viability loss, TRAIL sensitization), % at 10 µM; hit rate 1% among 360,000;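 active means compounds causing at least 50% loss of cell viability in the single-dose screen, relative to plate controls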
STAT3 act-2 = STAT3 activation, confirmation assay; shares compounds with STAT3 act-1; U3A STAT3-luciferase reporter, IL-6 potentiation, luminescence; U3A cells lack STAT1; 100 means same as IL-6 alone; potentiation (% of control), % at 5.7 µM; hit rate 64% among 1,200;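 active means percent activation of the STAT3 luciferase reporter above a set limit taken from the earlier primary screen, cut at about 130% in these data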
NFkB act STAT3ct = activates NF-kappaB, counter-screen to STAT3 activators. AID 1309. activation (% of control), % at 5.7 µM. human cells, NF-kappaB reporter activation. shares compounds with STAT3 act-1. hit rate 11% among 1,200; in the data active means activation above about 120%;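 further: reporter induced by TNF-alpha stimulation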
STAT1 act = STAT1 activation in STAT3 activator counter-screen. activation (% of control), % at 5.7 µM. shares compounds with STAT3 act-1. hit rate 13% among 1,200. NIH 3T3 STAT1-luciferase reporter, IFN-gamma, luminescence;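 active means activation above the solvent-only control well mean plus 3 SD, set per screening run, cut at about 120% in these data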
Hits are given with their value; – = inactive; · = not tested or not shown. This is a sample that favours compounds with a hit; in the whole collection about 1.8% have one here.

SMILES | PPC-1+TRAIL kill | STAT3 act-1 | STAT3 inh | STAT1 blocker | C8 TRAIL sens | STAT3 act-2 | NFkB act STAT3ct | STAT1 act
CCC(C)Sc1nc2c([nH]c3ccccc32)c(=O)n1C (stereo not given) | – | 166 | – | – | – | – | – | –
Clc1cccc(/C=N/Nc2nnc(Cl)c3ccccc23)c1 | – | 140 | – | – | – | – | – | –
Cc1c(NC(=O)C(C)OC(=O)c2ccc(NC(=O)CC#N)cc2)c(=O)n(-c2ccccc2)n1C (stereo not given) | · | · | · | · | – | · | · | ·
CCCn1c(-c2ccc(OC)cc2)nc2ccccc21 | – | – | – | – | – | · | · | ·
O=C(O)C(SC(C(=O)O)c1ccccc1)c1ccccc1 (stereo not given) | · | · | · | · | – | · | · | ·
CC(=O)Nc1cc(-c2ccc(N(C)C)cc2)cn2c(-c3ccc(F)cc3)cnc12 | · | · | · | · | – | · | · | ·
CSc1ncc(CN2CCc3c([nH]c4ccccc34)C2c2cccc(O)c2)cn1 (stereo not given) | – | 154 | – | – | – | 147 | – | –
COc1cccc(NC(=O)CSc2nc3c([nH]c4ccccc43)c(=O)n2C)c1 | – | 139 | – | – | – | – | – | –
COc1ccc(OC)c2c1sc(=NC(=O)c1ccco1)n2C | – | 166.4 | – | – | – | 138.6 | – | –
Cc1ccc(Cl)cc1N1CCN(C(=O)Cc2c(C(=O)O)[nH]c3ccccc23)CC1 | – | 138 | – | – | – | – | – | –
Cc1cc(NC(=O)CN2CC(C)OC(C)C2)n(-c2nc3ccccc3s2)n1 (stereo not given) | – | 150 | – | – | – | 133 | – | –
Cc1ccc(C(=O)Nc2ccc(N3CCCCC3)cc2)cc1 | · | · | · | · | – | · | · | ·
O=C(Nc1nccs1)C1Cc2ccccc2CN1S(=O)(=O)c1ccc(F)cc1 (stereo not given) | – | 138 | – | – | – | – | 126 | 148
COC(=O)c1[nH]c(C)c(/C(O)=C2\C(=O)C(=O)N(CCN3CCOCC3)C2c2cccnc2)c1C (stereo not given) | – | 138 | – | – | – | – | – | –
COc1ccc(C(=O)Nc2ccc(N3CCN(c4ccc(OC)cc4)CC3)c(C#N)c2)cc1 | – | – | – | – | – | · | · | ·
Cn1cnc([N+](=O)[O-])c1Oc1ccc2ccccc2c1 | – | 139 | – | – | – | 133 | – | –
Cc1cccc(NC(=O)CSc2nc3c([nH]c4ccccc43)c(=O)n2C)c1 | – | 146 | – | – | – | 135 | – | –
O=C(CSc1nc2c([nH]c3ccccc32)c(=O)n1-c1ccc(F)cc1)NCc1ccco1 | – | 142.1 | – | – | – | – | – | –
CCC(C)Sc1cc(-c2nc3ccc(Cl)cn3c2NC2CCCCC2)ccc1OC (stereo not given) | · | · | · | · | – | · | · | ·
O=C(NCC(c1cccs1)N1CCOCC1)c1cc(S(=O)(=O)N2CCOCC2)ccc1F (stereo not given) | · | · | · | · | – | · | · | ·
Cc1cccc(C(=O)Nc2ccc(N3CCN(c4ccc(C(F)(F)F)cn4)CC3)nc2)c1 | – | · | · | · | – | · | · | ·
Cc1cccc(Nc2nnc(SC/C(O)=C(\C#N)c3nc4ccccc4[nH]3)s2)c1C | – | 147.7 | – | – | – | 144.7 | – | –
O=C(N/N=C/c1cccs1)c1cc(-c2ccncc2)nc2ccccc12 | – | 138 | – | – | – | – | 125 | –
O=C(Nc1cccc(C(=O)N2CCOCC2)c1)c1ccccc1Cl | · | · | · | · | – | · | · | ·
CCc1c(C)[nH]n(-c2nc(-c3ccccc3)cs2)c1=O | – | – | – | – | – | · | · | ·
SMILES | PPC-1+TRAIL kill | STAT3 act-1 | STAT3 inh | STAT1 blocker | C8 TRAIL sens | STAT3 act-2 | NFkB act STAT3ct | STAT1 act
CC(C)(C)C1(O)CC(C(F)(F)F)=NN1C(=O)Cc1ccc([N+](=O)[O-])cc1 (stereo not given) | · | 137 | – | – | – | 152 | – | –
CCOC(=O)Cc1csc(NC(=O)c2cc3ccccc3o2)n1 | – | – | – | – | – | · | · | ·
CN1CCN(C(=O)OCCOCCOC(=O)N2CCN(C)CC2)CC1 | · | · | · | · | – | · | · | ·
O=C(c1cccs1)N1C[C@@H](n2cc(-c3ccc(F)cc3)nn2)[C@H](O)C[C@@H]1c1ccccc1 | · | · | · | · | – | · | · | ·
O=c1cc(-c2ccccc2)[nH]n1-c1nc2ccccc2[nH]1 | – | 154.6 | – | – | – | 141.0 | 157.4 | 140.8
Cc1ccc(C)n1-c1nccc(-c2cccs2)n1 | – | 139.6 | – | – | – | – | – | –
Cc1cc(C)nc(N/N=C/c2sccc2C)n1 | – | – | – | – | – | · | · | ·
CC(C)NC(=O)NC(=O)COC(=O)/C=C/c1ccccc1[N+](=O)[O-] | – | 147.0 | – | – | – | 159.1 | – | –
CCC1=Nc2ccccc2NC2=C1C(=O)CCC2 | – | 166 | – | – | – | 160 | – | 123
OCCN(CCO)c1cc2c3ccccc3ccc2c2ccccc12 | · | · | · | · | – | · | · | ·
Cc1ccc(NC(=O)c2ccc(OCC3CCCO3)cc2)nc1 (stereo not given) | · | · | · | · | – | · | · | ·
O=C1C(O)=C(O)C(=O)c2ccccc21 | · | · | · | · | – | · | · | ·
COC(=O)CCC(=O)NC(=S)Nc1sc(C)c(C)c1C(N)=O | – | 139.5 | – | – | – | – | 137.4 | –
Cc1ccccc1C1c2[nH]c3ccccc3c2CCN1C(=O)c1ccc(=O)n(C)n1 (stereo not given) | – | 163 | – | – | – | 169 | – | –
CCn1c(C)cc(/C=C2/SC(=O)N(C(C)C(=O)OC)C2=O)c1C (stereo not given) | – | · | · | · | – | · | · | ·
CC1(C(=O)NS(=O)(=O)Cc2ccccc2)CCN1C(=O)CCc1ccccc1 (stereo not given) | · | · | · | · | – | · | · | ·
CCC(=O)Oc1oc(-c2ccccc2)nc1C=Nc1ccccc1OC | – | 144 | – | – | – | – | – | –
CCn1c(SCC(=O)N/N=C/C=C\c2ccccc2[N+](=O)[O-])nnc1-c1ccccc1 | – | 142.3 | – | – | – | 150.5 | – | –
CC1(C)CC(=O)C2=C(C1)N(c1cccnc1)C(N)=C(C#N)C2c1cccs1 (stereo not given) | – | – | – | – | – | · | · | ·
COc1ccc(Br)cc1CN(C)C(=O)CNC(=O)c1ccc2ccccc2c1 | · | · | · | · | – | · | · | ·
CCCNC(=O)C(Sc1ccccc1)c1ccccc1 (stereo not given) | – | – | – | – | – | · | · | ·
COc1ccccc1-c1cc(C(=O)N/N=C/c2cccs2)c2ccccc2n1 | – | 139 | – | – | – | 138 | – | –
COc1cccc(-c2nnc(NC(=O)c3ccco3)s2)c1 | · | · | · | · | – | · | · | ·
O=C(COC(=O)c1nc(Cl)ccc1Cl)NC1CCCCC1 | · | · | · | · | – | · | · | ·
Cc1ccc(C)c(SCC(=O)OC/C(O)=C(\C#N)c2nc3ccccc3[nH]2)c1 | – | 146.4 | – | – | – | 150.2 | – | –
OC(c1cccc(CN2CCCCC2)c1)c1ncc(-c2cccc(C(F)(F)F)c2)[nH]1 (stereo not given) | · | · | · | · | – | · | · | ·
CCOC(=O)c1[nH]c2ccccc2c1NC(=S)Nc1cccc(C)c1 | – | 163 | – | – | – | 155 | – | –
COc1cc(NC(=O)c2ccccc2)ccc1NC(=O)c1cc2ccccc2o1 | · | · | · | · | – | · | · | ·
O=C(CSc1nnc(CNC(=O)c2ccco2)o1)Nc1ccc(F)cc1 | · | · | · | · | – | · | · | ·
